In ChEMBL document CHEMBL3414559, “Novel C-4 heteroaryl 13-cis-retinamide Mnk/AR degrading agents inhibit cell proliferation and migration and induce apoptosis in human breast and prostate cancer cells and suppress growth of MDA-MB-231 human breast and CWR22Rv1 human prostate tumor xenografts in mice” (J Med Chem, 2015):
Each block holds one molecule with its values, some of them ahead of it. Active and inactive are the calls of the source. The rule behind the calls is not given here.

Columns and labels:
MDA-MB-231 [1] = test: Growth inhibition of human MDA-MB-231 cells by MTT assay; type: functional
Method in brief: (§1)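 Cells grown in RPMI 1640 with 10% FBS, plated at 2500 cells/well, treated across a dose range; growth read by MTT. GI50 taken from dose–response curves by nonlinear regression, at least three independent experiments.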

MDA-MB-468 [2] = test: Growth inhibition of human MDA-MB-468 cells by MTT assay; type: functional; method in brief: as §1
[3] = Growth inhibition of human SKBR3 cells by MTT assay; type: functional; conditions: SK-BR-3; method in brief: as §1
MCF7 [4] = test: Growth inhibition of human MCF7 cells by MTT assay; type: functional; method in brief: as §1
LNCaP [5] = test: Growth inhibition of human LNCAP cells by MTT assay; type: functional; method in brief: as §1
[6] = Growth inhibition of human PC3 cells by MTT assay; type: functional; conditions: PC-3; method in brief: as §1
[7] = Growth inhibition of human CWR22Rv1 cells by MTT assay; type: functional, CWR22R; conditions: 22Rv1; method in brief: as §1
MDA-MB-231 [8] = test: Reduction in Mnk1 protein expression in human MDA-MB-231 cells at 0.63 uM to 20 uM after 24 hrs by SDS-PAGE and Western blotting method; type: functional, cell-based
Method in brief: (§2)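 Breast cancer cells in RPMI 1640 with 10% FBS treated 24 h at indicated concentrations, DMSO vehicle control; equal protein loaded on SDS–PAGE and immunoblotted for Mnk1, Mnk2, peIF4E, eIF4E and cleaved PARP; blots reprobed for GAPDH as loading control.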

MDA-MB-231 [9] = test: Reduction in peIF4E protein expression in human MDA-MB-231 cells at 0.63 uM to 20 uM after 24 hrs by SDS-PAGE and Western blotting method; type: functional, cell-based
Method in brief: (§3)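 MCF-7, MDA-MB-231 and MDA-MB-468 cells, kept in RPMI 1640 with 10% FBS, were exposed for 24 h to a range of concentrations, with DMSO vehicle controls. Equal protein from lysates was separated by SDS–PAGE and probed for Mnk1, Mnk2, peIF4E, eIF4E and cPARP. GAPDH reprobing served as loading control.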

[10] = target: T1, Androgen receptor (Homo sapiens) (UniProt P10275); conditions: LNCaP, at 10 µM
T1 sequence (whole entry): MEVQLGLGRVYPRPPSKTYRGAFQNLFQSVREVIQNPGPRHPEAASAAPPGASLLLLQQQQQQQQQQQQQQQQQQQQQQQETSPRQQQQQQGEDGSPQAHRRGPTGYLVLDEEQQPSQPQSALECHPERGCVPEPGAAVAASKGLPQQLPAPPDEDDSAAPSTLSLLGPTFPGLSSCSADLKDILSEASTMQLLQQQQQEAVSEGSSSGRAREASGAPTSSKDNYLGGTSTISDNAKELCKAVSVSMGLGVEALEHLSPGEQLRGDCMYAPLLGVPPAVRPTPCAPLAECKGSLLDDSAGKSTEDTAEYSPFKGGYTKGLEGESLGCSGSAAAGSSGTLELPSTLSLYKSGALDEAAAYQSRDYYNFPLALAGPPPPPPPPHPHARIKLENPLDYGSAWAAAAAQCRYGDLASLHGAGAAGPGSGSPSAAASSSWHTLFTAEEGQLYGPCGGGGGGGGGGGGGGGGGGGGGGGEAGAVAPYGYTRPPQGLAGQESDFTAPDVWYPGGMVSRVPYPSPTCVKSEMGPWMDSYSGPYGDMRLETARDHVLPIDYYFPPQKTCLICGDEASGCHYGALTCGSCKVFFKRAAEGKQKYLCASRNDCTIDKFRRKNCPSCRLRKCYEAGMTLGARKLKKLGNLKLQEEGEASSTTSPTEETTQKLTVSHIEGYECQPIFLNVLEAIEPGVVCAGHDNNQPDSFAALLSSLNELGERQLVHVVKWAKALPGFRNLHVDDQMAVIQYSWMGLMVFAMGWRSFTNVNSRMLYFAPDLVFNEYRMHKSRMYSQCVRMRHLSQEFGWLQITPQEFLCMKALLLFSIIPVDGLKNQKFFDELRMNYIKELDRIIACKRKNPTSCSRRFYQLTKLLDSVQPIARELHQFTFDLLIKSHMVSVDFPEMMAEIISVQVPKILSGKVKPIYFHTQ

PC-3 = test: Inhibition of cell migration of human PC3 cells at 5 uM after 24 hrs by wound healing assay; type: functional, cell-based
Method in brief: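 Cells (5 × 10⁵ per well) grown to confluence, monolayer scratched at time zero, then exposed to 5 μM for 24 h; initial and final wounds photographed at 100×.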

LNCaP [11] = test: Reduction in Mnk2 protein expression in human LNCAP cells at 0.6 uM to 20 uM after 24 hrs by SDS-PAGE and Western blotting method; type: functional, cell-based
Method in brief: (§4)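 LNCaP cells (RPMI 1640, 10% FBS) exposed 24 h to 0.6–20 μM, DMSO vehicle control; equal protein on SDS–PAGE, immunoblotted for fAR, Mnk1/2, peIF4E, cyclin D1 and cleaved PARP; β-actin reprobe for loading.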

MCF7 [12] = test: Effect on total eIF4E protein expression in human MCF7 cells at 0.63 uM to 20 uM after 24 hrs by SDS-PAGE and Western blotting method; type: functional, cell-based; method in brief: as §2
MDA-MB-468 [13] = test: Induction of apoptosis in human MDA-MB-468 cells assessed as increase in c-PARP formation at 0.63 uM to 20 uM after 24 hrs by SDS-PAGE and Western blotting method; type: functional, cell-based; method in brief: as §2
LNCaP [14] = test: Induction of apoptosis in human LNCAP cells assessed as reduction in cyclin D1 levels at 0.6 uM to 20 uM after 24 hrs by SDS-PAGE and Western blotting method; type: functional, cell-based; method in brief: as §4
MCF7 [15] = test: Reduction in Mnk2 protein expression in human MCF7 cells at 0.63 uM to 20 uM after 24 hrs by SDS-PAGE and Western blotting method; type: functional, cell-based; method in brief: as §2
MCF7 [16] = test: Reduction in peIF4E protein expression in human MCF7 cells at 0.63 uM to 20 uM after 24 hrs by SDS-PAGE and Western blotting method; type: functional, cell-based; method in brief: as §3
LNCaP [17] = test: Effect on total eIF4E protein expression in human LNCAP cells at 0.6 uM to 20 uM after 24 hrs by SDS-PAGE and Western blotting method; type: functional, cell-based
LNCaP [18] = test: Reduction in Mnk1 protein expression in human LNCAP cells at 0.6 uM to 20 uM after 24 hrs by SDS-PAGE and Western blotting method; type: functional, cell-based; method in brief: as §4
MDA-MB-468 [19] = test: Reduction in peIF4E protein expression in human MDA-MB-468 cells at 0.63 uM to 20 uM after 24 hrs by SDS-PAGE and Western blotting method; type: functional, cell-based; method in brief: as §3
MDA-MB-468 [20] = test: Effect on total eIF4E protein expression in human MDA-MB-468 cells at 0.63 uM to 20 uM after 24 hrs by SDS-PAGE and Western blotting method; type: functional, cell-based; method in brief: as §2
MDA-MB-231 [21] = test: Reduction in Mnk2 protein expression in human MDA-MB-231 cells at 0.63 uM to 20 uM after 24 hrs by SDS-PAGE and Western blotting method; type: functional, cell-based; method in brief: as §2
MDA-MB-468 [22] = test: Reduction in Mnk2 protein expression in human MDA-MB-468 cells at 0.63 uM to 20 uM after 24 hrs by SDS-PAGE and Western blotting method; type: functional, cell-based; method in brief: as §2
LNCaP [23] = test: Induction of apoptosis in human LNCAP cells assessed as increase in c-PARP formation at 0.6 uM to 20 uM after 24 hrs by SDS-PAGE and Western blotting method; type: functional, cell-based; method in brief: as §4
LNCaP [24] = test: Reduction in fAR protein expression in human LNCAP cells at 0.6 uM to 20 uM after 24 hrs by SDS-PAGE and Western blotting method; type: functional, cell-based
Method in brief: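 LNCaP cells were treated for 24 h across 0.6–20 μM, with vehicle (DMSO) controls. Equal protein from lysates was run on SDS–PAGE and immunoblotted for fAR, Mnk1/2, peIF4E, cyclin D1 and cleaved PARP. Blots were reprobed for β-actin as loading control.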

MDA-MB-231 [25] = test: Effect on total eIF4E protein expression in human MDA-MB-231 cells at 0.63 uM to 20 uM after 24 hrs by SDS-PAGE and Western blotting method; type: functional, cell-based; method in brief: as §2
MDA-MB-231 [26] = test: Induction of apoptosis in human MDA-MB-231 cells assessed as increase in c-PARP formation at 0.63 uM to 20 uM after 24 hrs by SDS-PAGE and Western blotting method; type: functional, cell-based; method in brief: as §2
MDA-MB-468 [27] = test: Reduction in Mnk1 protein expression in human MDA-MB-468 cells at 0.63 uM to 20 uM after 24 hrs by SDS-PAGE and Western blotting method; type: functional, cell-based; method in brief: as §2
MCF7 [28] = test: Reduction in Mnk1 protein expression in human MCF7 cells at 0.63 uM to 20 uM after 24 hrs by SDS-PAGE and Western blotting method; type: functional, cell-based; method in brief: as §2
MCF7 [29] = test: Induction of apoptosis in human MCF7 cells assessed as increase in c-PARP formation at 0.63 uM to 20 uM after 24 hrs by SDS-PAGE and Western blotting method; type: functional, cell-based; method in brief: as §2

- GI50 (MDA-MB-231 [1]): 2.88 µM
- GI50 (MDA-MB-468 [2]): 13.5 µM
- GI50 (MCF7 [4]): 1.9 µM
Compound: CC1=C(/C=C/C(C)=C/C=C/C(C)=C\C(=O)NCCc2ccc(O)cc2)C(C)(C)CCC1n1ccnc1 (stereo not drawn)
- GI50 [3]: 1.41 µM

- GI50 (MDA-MB-231 [1]): 4.95 µM
- GI50 (MDA-MB-468 [2]): 4.57 µM
- GI50 (MCF7 [4]): 0.4 µM
- GI50 (LNCaP [5]): 3.89 µM
Compound: CC1=C(/C=C/C(C)=C/C=C/C(C)=C\C(=O)Nc2ccc(F)cc2)C(C)(C)CCC1n1ccnc1 (stereo not drawn)
- GI50 [3]: 25.1 µM
- GI50 [6]: 30.2 µM
- GI50 [7]: 8.12 µM

- GI50 (MDA-MB-231 [1]): 14.1 µM
- GI50 (MDA-MB-468 [2]): 14.1 µM
Compound: CC1=C(/C=C/C(C)=C/C=C/C(C)=C/C(=O)O)C(C)(C)CCC1 [TRETINOIN]
- GI50 [3]: 22.9 µM

- GI50 (MDA-MB-231 [1]): 1.74 µM
- GI50 (MDA-MB-468 [2]): 2.54 µM
- GI50 (MCF7 [4]): 1.9 µM
- inhibition [10]: Active
- GI50 (LNCaP [5]): 2.69 µM
Compound: CC1=C(/C=C/C(C)=C/C=C/C(C)=C\C(=O)Nc2ccccc2)C(C)(C)CCC1n1ccnc1 (stereo not drawn)
- inhibition (MDA-MB-231 [8]): Dose-dependent effect
- GI50 [3]: 1.73 µM
- inhibition (MDA-MB-231 [9]): Dose-dependent effect
- inhibition (PC-3): Active
- inhibition (LNCaP [11]): Dose-dependent effect
- Activity (MCF7 [12]): inactive
- Activity (MDA-MB-468 [13]): Dose-dependent effect
- Activity (LNCaP [14]): Active
- inhibition (MCF7 [15]): Dose-dependent effect
- inhibition (MCF7 [16]): Dose-dependent effect
- Activity (LNCaP [17]): inactive
- inhibition (LNCaP [18]): Dose-dependent effect
- inhibition (MDA-MB-468 [19]): Dose-dependent effect
- Activity (MDA-MB-468 [20]): inactive
- inhibition (MDA-MB-231 [21]): Dose-dependent effect
- inhibition (MDA-MB-468 [22]): Dose-dependent effect
- Activity (LNCaP [23]): Active
- GI50 [6]: 8.91 µM
- inhibition (LNCaP [24]): Dose-dependent effect
- Activity (MDA-MB-231 [25]): inactive
- GI50 [7]: 1.28 µM
- Activity (MDA-MB-231 [26]): Dose-dependent effect
- inhibition (MDA-MB-468 [27]): Dose-dependent effect
- inhibition (MCF7 [28]): Dose-dependent effect
- Activity (MCF7 [29]): Dose-dependent effect

- GI50 (MDA-MB-231 [1]): 25.1 µM
- GI50 (MDA-MB-468 [2]): 39.8 µM
- GI50 (MCF7 [4]): 8.32 µM
Compound: CC1=C(/C=C/C(C)=C/C=C/C(C)=C\C(=O)Nc2ccccc2)C(C)(C)CC=C1c1cccnc1
- GI50 [3]: 47.4 µM

- GI50 (MDA-MB-231 [1]): 11.1 µM
- GI50 (MDA-MB-468 [2]): 6.02 µM
- GI50 (MCF7 [4]): 4.65 µM
Compound: CC1=C(/C=C/C(C)=C/C=C/C(C)=C/C(=O)Nc2ccc(O)cc2)C(C)(C)CCC1 [FENRETINIDE]
- GI50 [3]: 3.98 µM

- GI50 (MDA-MB-231 [1]): 1.41 µM
- GI50 (MDA-MB-468 [2]): 2.45 µM
- GI50 (MCF7 [4]): 1.93 µM
Compound: CC1=C(/C=C/C(C)=C/C=C/C(C)=C\C(=O)NCc2ccc(F)cc2)C(C)(C)CCC1n1ccnc1 (stereo not drawn)
- GI50 [3]: 5.5 µM

- GI50 (MDA-MB-231 [1]): 43.6 µM
- GI50 (MDA-MB-468 [2]): 47.9 µM
Compound: CC(=O)C1=C(O)C=C2Oc3c(C(N)=O)c(O)cc(O)c3[C@@]2(C)C1=O
- GI50 [3]: 26 µM

- GI50 (MDA-MB-231 [1]): 14.5 µM
- GI50 (MDA-MB-468 [2]): 23.4 µM
- GI50 (MCF7 [4]): 2.96 µM
Compound: CC1=C(/C=C/C(C)=C/C=C/C(C)=C\C(=O)NCCc2ccc(O)cc2)C(C)(C)CC=C1c1cncnc1
- GI50 [3]: 24 µM
